Laboratory results published in ChEMBL document CHEMBL3525986, “Nicotinamide N-oxidation by CYP2E1 in human liver microsomes” (Drug Metab Dispos, 2013).

What was measured:
Assay type in all cases: ADME
Cytochrome P450 2E1 [1] = biological target: T1, Cytochrome P450 2E1 (Homo sapiens, UniProt P05181); assay: Drug metabolism in human liver microsomes assessed as chlorzoxazone-mediated reduction of CYP2E1-mediated nicotinamide N-oxide formation at 2 mM by HPLC analysis relative to control; details: 2000 µM
T1 sequence (P05181 whole entry): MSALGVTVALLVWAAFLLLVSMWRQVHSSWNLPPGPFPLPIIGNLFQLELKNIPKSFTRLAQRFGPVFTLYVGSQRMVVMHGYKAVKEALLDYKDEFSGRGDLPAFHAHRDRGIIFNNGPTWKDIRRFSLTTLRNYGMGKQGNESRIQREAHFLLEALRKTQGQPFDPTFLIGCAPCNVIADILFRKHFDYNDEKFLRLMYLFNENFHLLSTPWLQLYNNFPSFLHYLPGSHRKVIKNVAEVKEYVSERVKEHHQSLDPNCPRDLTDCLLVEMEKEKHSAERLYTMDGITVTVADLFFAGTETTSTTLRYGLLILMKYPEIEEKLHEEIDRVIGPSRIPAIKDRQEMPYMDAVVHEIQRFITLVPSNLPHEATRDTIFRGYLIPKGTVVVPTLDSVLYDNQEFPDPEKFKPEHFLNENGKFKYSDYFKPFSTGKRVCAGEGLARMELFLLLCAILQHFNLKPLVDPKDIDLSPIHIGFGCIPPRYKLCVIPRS
In short: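 Human liver microsomes (1 mg/ml, 1mM NADPH, pH 7.4) were incubated with 2 mM NAM plus 100 μM chlorzoxazone (final 1% acetonitrile) for 30 min at 37°C. Methanol quench, then HILIC HPLC, UV 254 nm. Compared against solvent control; triplicates, t-test.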

[2] = biological target: T2, Flavin-containing monooxygenase 3 (Homo sapiens, UniProt P31513); assay: Drug metabolism in insect microsomes assessed as FMO3 (unknown origin)-mediated nicotinamide N-oxide formation after 30 mins by HPLC analysis; details: 0.5 h
T2 sequence (P31513 whole entry): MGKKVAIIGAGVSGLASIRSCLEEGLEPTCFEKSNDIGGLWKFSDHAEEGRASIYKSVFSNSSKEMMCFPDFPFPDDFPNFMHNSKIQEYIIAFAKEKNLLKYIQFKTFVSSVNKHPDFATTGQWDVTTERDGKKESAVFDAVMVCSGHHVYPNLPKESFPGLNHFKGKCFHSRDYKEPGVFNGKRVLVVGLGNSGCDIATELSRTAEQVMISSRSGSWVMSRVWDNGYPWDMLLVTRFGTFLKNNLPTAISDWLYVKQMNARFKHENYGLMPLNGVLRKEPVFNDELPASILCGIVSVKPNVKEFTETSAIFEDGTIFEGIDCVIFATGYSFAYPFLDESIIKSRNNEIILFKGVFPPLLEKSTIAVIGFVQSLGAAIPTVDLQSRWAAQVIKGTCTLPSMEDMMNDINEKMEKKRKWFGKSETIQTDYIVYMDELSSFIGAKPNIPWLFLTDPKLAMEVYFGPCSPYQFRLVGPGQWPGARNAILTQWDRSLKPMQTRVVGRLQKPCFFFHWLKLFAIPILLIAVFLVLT

Cytochrome P450 2A6 = biological target: T3, Cytochrome P450 2A6 (Homo sapiens, UniProt P11509); assay: Drug metabolism in human liver microsomes assessed as CYP2A6-mediated nicotinamide N-oxide formation by HPLC analysis
T3 sequence (P11509 whole entry): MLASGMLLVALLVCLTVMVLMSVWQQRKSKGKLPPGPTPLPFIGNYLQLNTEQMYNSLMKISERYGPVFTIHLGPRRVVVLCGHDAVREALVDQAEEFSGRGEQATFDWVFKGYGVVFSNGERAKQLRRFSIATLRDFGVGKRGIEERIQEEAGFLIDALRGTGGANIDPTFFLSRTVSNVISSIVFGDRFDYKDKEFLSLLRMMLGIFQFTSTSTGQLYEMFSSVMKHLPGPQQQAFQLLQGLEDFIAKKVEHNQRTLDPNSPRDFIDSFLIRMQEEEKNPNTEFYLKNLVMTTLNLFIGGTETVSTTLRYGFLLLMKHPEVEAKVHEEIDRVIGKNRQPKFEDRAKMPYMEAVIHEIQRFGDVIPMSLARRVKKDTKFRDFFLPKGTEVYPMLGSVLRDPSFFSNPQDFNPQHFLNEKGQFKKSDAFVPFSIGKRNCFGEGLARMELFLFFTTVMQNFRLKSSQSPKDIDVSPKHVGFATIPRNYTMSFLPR

Cytochrome P450 2E1 [3] = biological target: T1, Cytochrome P450 2E1; assay: Drug metabolism in human liver microsomes assessed as CYP2E1-mediated nicotinamide N-oxide formation preincubated for 5 mins at 45 degC after 30 mins by HPLC analysis in absence of NADPH; details: 0.5 h
In short: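 Before assay, HLM were heated 5 min at 45°C with or without NADPH. Incubation then ran with 2 mM NAM for 30 min in pH 7.4 phosphate buffer. NAM N-oxide was quantified by HILIC HPLC (UV 254 nm) from a standard curve. Triplicate determinations, t-test.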

Cytochrome P450 2E1 [4] = biological target: T1, Cytochrome P450 2E1; assay: Drug metabolism in human liver microsomes assessed as diethyldithiocarbamate-mediated reduction of CYP2E1-mediated nicotinamide N-oxide formation at 2 mM by HPLC analysis relative to control; details: 2000 µM
In short: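 Microsomes (1 mg/ml HLM, 1mM NADPH, pH 7.4) were preincubated 30 min with 100 μM diethyldithiocarbamate (final 0.1% methanol). Then 2 mM NAM was added for 30 min at 37°C. N-oxide was quantified by HILIC HPLC at 254 nm versus control. Triplicate means, t-test.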

Cytochrome P450 2B6 = biological target: T4, Cytochrome P450 2B6 (Homo sapiens, UniProt P20813); assay: Drug metabolism in human liver microsomes assessed as CYP2B6-mediated nicotinamide N-oxide formation by HPLC analysis
T4 sequence (P20813 whole entry): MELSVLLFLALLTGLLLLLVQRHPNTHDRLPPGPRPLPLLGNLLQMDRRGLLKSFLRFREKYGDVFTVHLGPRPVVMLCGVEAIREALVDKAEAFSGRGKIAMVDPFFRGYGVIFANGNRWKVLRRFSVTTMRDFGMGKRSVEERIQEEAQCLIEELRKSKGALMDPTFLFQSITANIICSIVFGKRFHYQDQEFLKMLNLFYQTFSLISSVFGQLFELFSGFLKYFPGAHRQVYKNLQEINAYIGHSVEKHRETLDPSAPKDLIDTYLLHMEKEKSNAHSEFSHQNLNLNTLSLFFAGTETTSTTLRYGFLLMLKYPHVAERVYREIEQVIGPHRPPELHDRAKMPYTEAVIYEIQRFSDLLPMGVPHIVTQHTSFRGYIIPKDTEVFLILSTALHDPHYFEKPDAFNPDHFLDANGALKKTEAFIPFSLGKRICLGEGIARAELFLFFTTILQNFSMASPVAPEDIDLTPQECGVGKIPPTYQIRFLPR

Cytochrome P450 2E1 [5] = biological target: T1, Cytochrome P450 2E1; assay: Drug metabolism in insect microsomes assessed as CYP2E1 (unknown origin)-mediated nicotinamide N-oxide formation after 30 mins by HPLC analysis; details: 0.5 h
In short: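 Insect cell microsomes overexpressing CYP2E1 were diluted 4-fold with control insect microsomes. Otherwise run as for HLM: pH 7.4 phosphate, 1mM NADPH, 37°C, 30 min, across a range of NAM concentrations. Methanol stop, HILIC HPLC with UV at 254 nm. Triplicates.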

Cytochrome P450 2E1 [6] = biological target: T1, Cytochrome P450 2E1; assay: Drug metabolism in human liver microsomes assessed as antibody-mediated reduction in CYP2E1-mediated nicotinamide N-oxide formation at 2 mM by HPLC analysis relative to control; set-up: scale not given: the % may be the effect or the level left; details: 2000 µM
In short: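 HLM (1 mg/ml, pH 7.4 phosphate, 1mM NADPH) were preincubated 5 min at 37°C with 15 microgram anti-CYP2E1 or control mouse antibody. Control antibody was dialysed against Tris to remove azide. Then 2 mM NAM was added for 30 min. HPLC-UV 254 nm quantitation was expressed against the control antibody. Triplicates.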

Cytochrome P450 2E1 [7] = biological target: T1, Cytochrome P450 2E1; assay: Drug metabolism in human liver microsomes assessed as CYP2E1-mediated nicotinamide N-oxide formation at 3 mM after 30 mins by HPLC analysis; details: 0.5 h, 3000 µM
In short: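 Pooled human liver microsomes at 1 mg/ml in 0.1 M NaH2PO4, pH 7.4, with 1mM NADPH were preincubated 2 min at 37°C. NAM was added at varied concentrations and run 30 min, then stopped with ice-cold methanol. N-oxide was measured by HILIC HPLC with UV at 254 nm against a standard curve. Km and Vmax came from a Michaelis-Menten nonlinear fit. Triplicates.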

fold change (FC) (Cytochrome P450 2E1 [1]): > 5
Drug metabolism [2]: metabolite_not_detected
Drug metabolism (Cytochrome P450 2A6): metabolite_not_detected
Drug metabolism (Cytochrome P450 2E1 [3]): metabolite_detected
fold change (FC) (Cytochrome P450 2E1 [4]): 8
Drug metabolism (Cytochrome P450 2B6): metabolite_not_detected
Drug metabolism (Cytochrome P450 2E1 [5]): Dose-dependent effect
Activity (Cytochrome P450 2E1 [6]): < 8%
Drug metabolism (Cytochrome P450 2E1 [7]): metabolite_detected
Compound: NC(=O)c1cccnc1 [NIACINAMIDE]
